Test results published in ChEMBL document CHEMBL4257458, “Antiproliferative activities of alkaloid-like compounds” (Medchemcomm, 2017).
The source made the active and inactive calls. The calls are words filed in the database; no cut-off is given here.

Legend:
[1] = system: MDA-MB-231; assay: Growth inhibition of human MDA-MB-231 cells at 50 uM after 48 hrs by MTS assay; format: functional, cell-based
Procedure, shortened: (§1)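 Cells in DMEM with 10% FBS and 1% penicillin/streptomycin, 37 °C, 5% CO2; 7 × 10^3 cells per well, serum removed after 24 h, then compound (1–50 μM; DMSO ≤0.1%) for 48 h. MTS reagent 4 h at 37 °C, OD 550 nm; blank-subtracted, normalised to DMSO control (100%). IC50 by nonlinear regression; triplicates.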

[2] = system: MDA-MB-231; assay: Growth inhibition of human MDA-MB-231 cells after 48 hrs by MTS assay; format: functional, cell-based; details: MDA-MB-231, 48 h; procedure, shortened: as §1
[3] = system: MDA-MB-231; assay: Induction of apoptosis in human MDA-MB-231 cells after 48 hrs by Annexin V-FITC/propidium iodide staining based flow cytometry; format: functional, cell-based
Procedure, shortened: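 MDA-MB-231 at 1 × 10^5 per well, treated 48 h, 24 h after serum removal, at 20–40 μM (DMSO 0.1% v/v control). Cells trypsinised, washed in cold PBS, stained with Annexin V-FITC and PI (50 μg mL−1) in binding buffer, 20 min dark at 0 °C; flow cytometry scoring viable, early/late apoptotic and necrotic fractions; 3 independent experiments.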

[4] = system: Vero; assay: Antiproliferative activity against African green monkey Vero cells harboring GFP at 50 ug/ml after 4 days by fluorescence assay relative to control; format: cell-based; details: chlorocebus sabaeus, 96 h
Procedure, shortened: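 GFP-expressing VERO (ATCC CCL-81 stably transfected with pEGFP-N1) in MEM with 10% heat-inactivated FBS, pyruvate, NaHCO3 (geneticin omitted during assay); 3.3 × 10^4 cells per mL; compound added, 4 days at 37 °C, 5% CO2; quadruplicate; fluorescence ex 485/em 535 nm, day-0 signal subtracted; % cytotoxicity = [1 − (FU treated/FU 0.5% DMSO)] × 100; ellipticine positive control.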

[5] = system: MDA-MB-231; assay: Antiproliferative activity against human MDA-MB-231 cells assessed as cell viability at 20 uM after 48 hrs by MTS assay relative to control; format: functional; details: MDA-MB-231, 48 h, read-out: Activity; procedure, shortened: as §1
[6] = system: MCF7; assay: Antiproliferative activity against human MCF7 cells at 50 uM after 48 hrs by MTS assay; format: functional, cell-based; procedure, shortened: as §1
[7] = system: MDA-MB-231; assay: Cell cycle arrest in human MDA-MB-231 cells assessed as decrease in G0/G1 phase at 20 uM after 24 hrs by propidium iodide staining based flow cytometry relative to control; format: functional; design: scale not given: the % may be the effect or the level left
Procedure, shortened: (§2)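 MDA-MB-231 seeded at 5 × 10^5 per well, serum-starved 24 h, then treated 24 h (DMSO 0.1% control). Fixed overnight in 80% ethanol at 0 °C, washed, resuspended in PBS with 0.1% Triton X-100 and 0.1 mg mL−1 RNase A, stained with PI (50 μg mL−1) 30 min dark at 37 °C; flow cytometry, 1 × 10^4 events per sample; mean ± SEM of ≥3 independent experiments.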

[8] = system: MDA-MB-231; assay: Growth inhibition of human MDA-MB-231 cells assessed as cell viability at 50 uM after 48 hrs by MTS assay relative to control; format: functional; details: MDA-MB-231, 48 h, read-out: Activity; procedure, shortened: as §1
[9] = system: MDA-MB-231; assay: Cell cycle arrest in human MDA-MB-231 cells assessed as increase in G2/M phase at 20 uM after 24 hrs by propidium iodide staining based flow cytometry relative to control; format: functional; procedure, shortened: as §2
[10] = system: RXF 393; assay: Growth inhibition of human RXF393 cells after 48 hrs by SRB assay; format: functional, cell-based; details: RXF 393, 48 h
[11] = system: SK-MEL-5; assay: Growth inhibition of human SK-MEL-5 cells after 48 hrs by SRB assay; format: functional, cell-based; details: SK-MEL-5, 48 h
[12] = system: DU-145; assay: Growth inhibition of human DU145 cells after 48 hrs by SRB assay; format: functional, cell-based; details: DU-145, 48 h
[13] = system: COLO 205; assay: Growth inhibition of human COLO205 cells after 48 hrs by SRB assay; format: functional, cell-based; details: COLO 205, 48 h
[14] = system: CAKI-1; assay: Growth inhibition of human Caki1 cells after 48 hrs by SRB assay; format: functional, cell-based; details: CAKI-1, 48 h
[15] = system: OVCAR-3; assay: Growth inhibition of human OVCAR3 cells after 48 hrs by SRB assay; format: functional, cell-based; details: OVCAR-3, 48 h
[16] = system: SK-MEL-28; assay: Growth inhibition of human SK-MEL-28 cells after 48 hrs by SRB assay; format: functional, cell-based; details: SK-MEL-28, 48 h
[17] = system: PC-3; assay: Growth inhibition of human PC3 cells after 48 hrs by SRB assay; format: functional, cell-based; details: PC-3, 48 h
[18] = system: HT-29; assay: Growth inhibition of human HT-29 cells after 48 hrs by SRB assay; format: functional, cell-based; details: HT-29, 48 h
[19] = system: CCRF-CEM; assay: Growth inhibition of human CCRF-CEM cells after 48 hrs by SRB assay; format: functional, cell-based
[20] = system: NCI-H522; assay: Growth inhibition of human NCI-H522 cells after 48 hrs by SRB assay; format: functional, cell-based; details: NCI-H522, 48 h
[21] = system: MOLT-4; assay: Growth inhibition of human MOLT4 cells after 48 hrs by SRB assay; format: functional, cell-based; details: MOLT-4, 48 h
[22] = system: MDA-MB-231; assay: Antiproliferative activity against human MDA-MB-231 cells assessed as cell viability at 75 uM after 48 hrs by MTS assay relative to control; format: functional; details: MDA-MB-231, 48 h, read-out: Activity
[23] = system: RPMI-8226; assay: Growth inhibition of human RPMI8226 cells after 48 hrs by SRB assay; format: functional, cell-based; details: RPMI-8226, 48 h
[24] = system: T47D; assay: Growth inhibition of human T47D cells after 48 hrs by SRB assay; format: functional, cell-based
[25] = system: Hs-578T; assay: Growth inhibition of human Hs 578T cells after 48 hrs by SRB assay; format: functional, cell-based
[26] = system: MCF7; assay: Growth inhibition of human MCF7 cells after 48 hrs by SRB assay; format: functional, cell-based; details: MCF7, 48 h
[27] = system: MDA-MB-231; assay: Growth inhibition of human MDA-MB-231 cells after 48 hrs by SRB assay; format: functional, cell-based; details: MDA-MB-231, 48 h
[28] = system: SW-620; assay: Growth inhibition of human SW620 cells after 48 hrs by SRB assay; format: functional, cell-based; details: SW-620, 48 h
[29] = system: HL-60(TB); assay: Growth inhibition of human HL-60(TB) cells after 48 hrs by SRB assay; format: functional, cell-based; details: HL-60, 48 h
[30] = system: MDA-MB-435; assay: Growth inhibition of human MDA-MB-435 cells after 48 hrs by SRB assay; format: functional, cell-based; details: MDA-MB-435, 48 h
[31] = system: EKVX; assay: Growth inhibition of human EKVX cells after 48 hrs by SRB assay; format: functional, cell-based
[32] = system: SF-539; assay: Growth inhibition of human SF539 cells after 48 hrs by SRB assay; format: functional, cell-based; details: SF-539, 48 h

SMILES: CC(=O)N[C@@]1(C)C2CC[C@]3(C)C(C2)CC1[C@H](C)N3C (some centres not stated)
- growth inhibition (GI) [1]: inactive

SMILES: COC(=O)C[C@H]1C(=O)C=C2C3CC4CC(CC[C@@]4(C)N21)[C@]3(C)NC(C)=O (some centres not stated)
- growth inhibition (GI) [1]: inactive
- IC50 [2]: > 50 µM

SMILES: CCC(=O)N[C@@]1(C)C2CC[C@@]3(C)N[C@@H](CC)C1CC3C2 (some centres not stated)
- growth inhibition (GI) [1]: inactive

SMILES: C[C@]1(NC(=O)CCl)C2CC[C@@]3(C)N=C(CCl)C1CC3C2 (relative stereo)
- Activity [3]: Dose-dependent effect
- Activity [4]: 84%
- viability at 20 µM [5]: 90%
- Activity [6]: inactive
- Activity [7]: 20%
- viability at 50 µM [8]: 24%
- Activity [9]: 15%
- IC50 [2]: 7.9 µM

SMILES: CC(=O)N[C@@]1(C)C2CC[C@@]3(C)N=C(CCl)C1CC3C2 (relative stereo)
- growth inhibition (GI) [1]: inactive

SMILES: CCC(=O)N[C@@]1(C)C2CC[C@]3(C)C(C2)CC1[C@H](CC)N3C (some centres not stated)
- growth inhibition (GI) [1]: inactive

SMILES: CCC(=O)N[C@@]1(C)C2CC[C@@]3(C)N=C(CC)C1CC3C2 (relative stereo)
- growth inhibition (GI) [1]: inactive

SMILES: CC(=O)N[C@@]1(C)C2CC[C@@]3(C)N[C@@H](C)C1CC3C2 (some centres not stated)
- growth inhibition (GI) [1]: inactive

SMILES: CC(=O)N[C@@]1(C)C2CC[C@@]3(C)N=C(C)C1CC3C2 (relative stereo)
- growth inhibition (GI) [1]: inactive

SMILES: COC(=O)/C=C1\C(=O)C=C2C3CC4CC(CCC4(C)N21)C3(C)NC(C)=O (configuration not stated)
- IC50 [10]: 6.7 µM
- IC50 [11]: 6.3 µM
- IC50 [12]: 16.9 µM
- IC50 [13]: 7.8 µM
- IC50 [14]: 5.3 µM
- Activity [4]: 77%
- IC50 [15]: 11.8 µM
- IC50 [16]: 1.8 µM
- IC50 [17]: 15.7 µM
- IC50 [18]: 7.5 µM
- IC50 [19]: 4.4 µM
- IC50 [20]: 2 µM
- IC50 [21]: 2.4 µM
- viability at 75 µM [22]: 80%
- IC50 [23]: 4.1 µM
- IC50 [24]: 22.7 µM
- IC50 [25]: 10.9 µM
- IC50 [26]: 7.1 µM
- IC50 [27]: 38.9 µM
- IC50 [28]: 2.8 µM
- IC50 [29]: 5.5 µM
- IC50 [30]: 5.9 µM
- IC50 [31]: 12.2 µM
- IC50 [32]: 3.3 µM

SMILES: CC(=O)N[C@@]1(C)C2CC[C@@]3(C)N[C@@H](CCl)C1CC3C2 (some centres not stated)
- growth inhibition (GI) [1]: inactive
